Sampled rows, rich in hits. Any-hit rate of the full collection: about 1.7%.
ARNT-TACC3 inh: disruptors of human ARNT/TACC3 interaction | inhibition, % at 9.99 µM | 0.66% of 390,000 active | Q9Y6A5 | AlphaScreen His-ARNT PAS-B/GST-TACC3 binding, luminescence; TACC3 fragment carries E629A point mutation | AID 623870;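 active = mean inhibition of replicates at least 50% and at least half of replicates each reaching 50%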;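 also: 0% = complete ARNT plus TACC3 wells and 100% = ARNT alone without TACC3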
miR122 inh: miR-122 inhibition in Huh7 cells; Huh7 miR-122 Renilla luciferase sensor, 48 h; neutral wells = 0, positive control = 100; AID 602342; 0.3% of 340,000 active; activation (reporter increase), % at 12.5 µM;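 active = mean replicate activation score at least 90 and every replicate individually at or above 90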;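 also: higher luciferase means less miR-122 activity so hits act as miR-122 inhibitors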
CFTR F508del cor: correctors of CFTR F508del function in bronchial epithelial cells. CFBE cells, YFP halide quenching; stimulated with forskolin plus potentiator P3; % fluorescence drop versus neutral controls. activity (quench increase), % at 7.58 µM. 0.36% of 350,000 active. AID 720511;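 active = mean added fluorescence quench of at least 8% versus neutral control, with both replicates also reaching 8%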;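 also: cells transiently co-express mutant CFTR-F508del with the halide-sensitive YFP; corrector assay measuring rescue of mutant channel to the surface after 24 h compound exposure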
CAL PDZ FP-1: inhibitors of human CAL PDZ peptide binding; Q9HD26; purified CAL PDZ, TMR-peptide fluorescence polarization, 1 h; inhibition, % at 20 µM; 0.02% of 330,000 active; AID 504414;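 active = highest replicate inhibition of at least 40%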;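 also: plate controls were DMSO neutral control wells for no effect and unlabeled competitor peptide control wells for full effect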
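Material: tagged CAL PDZ domain; buffer or medium: 25 mM sodium phosphate pH 7.4, 150 mM NaCl, TCEP, IgG, Thesit; compound dosing: single point, 20 µM; schedule: 1 h incubation at room temperature before polarization reading; measured by: FP readout, S and P plane fluorescence; read-out basis: percent inhibition from loss of millipolarization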
PGC1a acetyl inh: lowers PGC1a acetylation signal in U2OS cells. AlphaScreen anti-acetyl-lysine; with virally co-expressed GCN5 acetyltransferase. inhibition, % at 15.6 µM. 0.17% of 350,000 active. AID 651687;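 active = every replicate shows inhibition of at least 40%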;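 also: 0% = neutral control wells and 100% = positive control wells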
CAL PDZ FP-2: inhibitors of human CAL PDZ peptide binding | inhibition, % at 24.9 µM | Q9HD26 | 0.92% of 300,000 active | purified CAL PDZ, TMR-peptide fluorescence polarization, 1 h;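 active = mean inhibition of at least 30% with at least half of replicates also reaching 30%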;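 also: 0% = DMSO neutral control and 100% = excess unlabeled competitor peptide PRC23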
Starred values were filed as active, the others as inactive; nt = no result shown; ! = a repeat was not active; [ ] = dose if it differs, or a comment.

SMILES	ARNT-TACC3 inh	miR122 inh	CFTR F508del cor	CAL PDZ FP-1	PGC1a acetyl inh	CAL PDZ FP-2
COC(=O)[C@]1(CO)N=C(c2ccc(OCCCO)cc2)O[C@@H]1c1ccccc1CN=[N+]=[N-]	-16	nt	-1	nt	6	nt
COc1ccc2nc(/N=C\N(C)C)sc2c1	-6	-8	nt	nt	-1	-4
COC(=O)c1ccc(C(=O)Nc2ccc3nc(-c4ccncc4)[nH]c3c2)cc1	-9	-2	-5	-4	nt	59*
COCCCNC(=O)CN1C(=O)/C(=C\c2ccc(C)cc2)Sc2ccccc21	-28	nt	nt	-3	nt	-3
CCc1ccc(-c2cc(C)no2)cc1S(=O)(=O)NCc1ccco1	1	159*	1	-2	0	-2
CC(C)NC(=O)N1C[C@H]2[C@@H](c3ccccc31)[C@@H](CO)N2Cc1ccc(Cl)cc1	2	-12[16.7 µM]	0	nt	-5	nt
C[C@@H]1CN([C@@H](C)CO)C(=O)c2cc(NS(=O)(=O)c3cn(C)cn3)ccc2O[C@@H](C)CCCCO[C@H]1CN(C)Cc1ccncc1	0	9[16.7 µM]	3	nt	-10	nt
O=c1cc(-c2ccccc2Cl)oc2cc(O)cc(O)c12	-3	nt	3	-2	nt	0
O=C(CSc1nnc(-c2ccco2)n1-c1ccccc1)Nc1c(Cl)cc(Cl)cc1C(=O)O	-4	30	1	0	52*	-5
CCCNC(=O)N1CC2(C1)[C@H](c1ccccc1)[C@H](CO)N2Cc1cccc(F)c1	nt	nt	2	nt	-13	nt
C[C@H]1CN([C@@H](C)CO)C(=O)c2cccc(NS(C)(=O)=O)c2O[C@H]1CN(C)C(=O)Nc1ccc(C(F)(F)F)cc1	2	-3[16.7 µM]	-1	nt	9	nt
COc1ccc(NC(=O)N(C)C[C@H]2OCCCC[C@H](C)Oc3ccc(NC(=O)C4CCCCC4)cc3C(=O)N([C@H](C)CO)C[C@@H]2C)cc1	-3	7[16.7 µM]	1	nt	-10	nt
CC1=NN(c2ccccc2)C(=O)C1N=Nc1cccc(O)c1 (stereo not given)	-1	-4	19*	-1	-14	1
COc1cccc(S(=O)(=O)N2C[C@@H]3N[C@H](C2)C3c2ccc(-c3cccc(C)c3)cc2)c1 (stereo not given in full)	nt	nt	12*!	nt	1	nt
O=C(NCCCN1CCCC1=O)c1cc(S(=O)(=O)N2CCOCC2)ccc1Cl	nt	nt	2	-2	nt	0
COc1ccc2c3c(n(C)c2c1)[C@@H](CO)N(C)CC31CN(C(=O)c2ccccc2F)C1	nt	nt	-2	nt	7	nt
C[C@H]1CN([C@@H](C)CO)C(=O)c2cccc(NC(=O)c3ccc(-c4nccs4)cc3)c2O[C@@H]1CN(C)C(=O)Nc1ccccc1	-4	2[16.7 µM]	-2	nt	-4	nt
COC(=O)CCC(=O)N1CCOCCOCCOCC1	-5	nt	-1	0	nt	40*
C[C@@H]1CN([C@H](C)CO)C(=O)c2cccc(NC(=O)c3nc4ccccc4s3)c2O[C@@H]1CN(C)Cc1ccncc1	6	-11[16.7 µM]	-1	nt	8	nt
COc1ccc2c3c(n(C)c2c1)[C@H](CO)N(Cc1ccncc1)CC31CCN(C(=O)C2CCCCC2)CC1	nt	nt	4	nt	nt	nt
CCOC(=O)Cn1c(C)nc2ccccc21	-9	-3	nt	-1	-3	-4
Cc1ccc(C(=O)CSc2nnc(C3CC3)n2C2CC2)s1	nt	-1	-1	0	nt	63*
O=C(NCc1ccccn1)c1n[nH]c(=O)c2ccccc12	7	-4	8.6*	0	10	-2
Cc1nn2c(-c3ccc(F)cc3)ccnc2c1Cl	3	1	nt	1	nt	61*
COc1ccc(NC(=O)CSc2nn3c(=O)c(C)nnc3s2)cc1	61*	3	1	-1	nt	-3
O=C(Nc1ccc(F)cc1)N1CC(=O)N2[C@H](CO)[C@H](c3ccc(-c4ccccc4)cc3)[C@H]2C1	nt	nt	2	nt	11	nt
COCOc1cccc(CN2CCC(C)(Oc3cccc(C#N)c3)C2)c1 (stereo not given)	nt	1	8.7*	nt	8	nt
CCOC(=O)c1ccc(N2C(=O)CC(N3CCC(O)(c4ccc(Br)cc4)CC3)C2=O)cc1 (stereo not given)	-8	2	nt	-1	47*	-1
